Entries after “also recorded” stand apart in the source; their conditions may differ. Counter-ions that a name gives are not always drawn. Like-named read-outs stand apart in the source and are kept apart here. Marks after values point to notes of the source that are not given here.
How the values were obtained:
[1] = Stability of 4-PCB 11 sulfate in rat urine; format: in vitro ADME; details: 24 hours at 25 °C (experiments not shown)
human transthyretin = details: cited from earlier work
[2] = format: in vivo, male Sprague-Dawley rats
Procedure, shortened: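 Single tail-vein injection in male rats (247 ± 8 g, 7-day acclimatization): 2 mM dosing solution in 5% (v/v) DMSO/sterile saline, 575 μg/kg; vehicle-injected controls. Killed by CO2 and cervical dislocation ~3 min, 1 h or 24 h post-dose (n = 6). Feces and intestinal contents came from rats held 24 h in metabolism cages. Tissues homogenized in 4 volumes water (liver: 20% acetonitrile). Analysis by negative-ion LC-ESI-MS/MS with internal standard.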

[3] = PCB 11 and its metabolites, rat, cited from earlier work
[4] = 3min, iv 575 μg/kg, assuming total dose 142 μg
[5] = 24 hours, iv 575 μg/kg, assuming total dose 142 μg
[6] = 1 hour, iv 575 μg/kg, assuming total dose 142 μg

SMILES: O=S(=O)(O)Oc1ccc(-c2cccc(Cl)c2)cc1Cl [4-PCB 11 sulfate, 3,3′-dichloro-4′-sulfooxy-biphenyl]
- Stability in rat urine [1]: stable
- Affinity for transthyretin (T4 binding sites) (human transthyretin): affinity comparable to the physiological ligand, thyroxine; also recorded: among the most potent ligands
- Fraction of 4-PCB 11 sulfate not recoverable ([2]; 1 hour, all samples examined): about two thirds
- 4-PCB 11 sulfate concentrations in tissues and fluids examined ([2]; after 24 hours of exposure): below the LOD
- Observable 4-PCB 11 sulfate levels as fraction of the initial dose ([2]; after one hour): about one third
- 4-PCB 11 sulfate in bile ([2]; bile collected during 1 hour after injection, bile duct-cannulated rats, iv): 34 ± 3.9 µg
- Fluid or Tissue (ml or g): brain, exposed animals ([2]; brain weight, exposed rats): 1.69 ± 0.07 ml or g
- % of total dose in brain [2, 4]: 0.6 ± 0.2%
- 4-PCB 11 sulfate in brain ([2]; 3min, iv 575 μg/kg, rat): 0.8 ± 0.3 µg
- 4-PCB 11 sulfate in brain ([2]; 1 hour, iv 575 μg/kg, rat, detectable only in three samples): 0.9 ± 0.9 ^c μg
- % of total dose in brain [2, 5]: 0%
- 4-PCB 11 sulfate in brain ([2]; 24 hours, iv 575 μg/kg, rat): < LOD
- % of total dose in feces ([2]; feces, 24 hours, iv 575 μg/kg, assuming total dose 142 μg): 0%
- 4-PCB 11 sulfate in feces ([2]; feces, 24 hours, iv 575 μg/kg, rat): did not contain detectable levels; also recorded: undetectable; also recorded: < LOD
- % of total dose in intestinal contents ([2]; intestinal contents, 24 hours, iv 575 μg/kg, assuming total dose 142 μg): 0%
- 4-PCB 11 sulfate in intestinal contents ([2]; intestinal contents, 24 hours, iv 575 μg/kg, rat): did not contain detectable levels; also recorded: undetectable; also recorded: < LOD
- Fluid or Tissue (ml or g): kidneys, exposed animals ([2]; kidneys weight, exposed rats): 1.86 ± 0.16 ml or g
- % of total dose in kidneys [2, 4]: 8.7 ± 2.4%
- 4-PCB 11 sulfate in kidneys ([2]; 3min, iv 575 μg/kg, rat): 12 ± 3.4 µg
- % of total dose in kidneys [2, 6]: 1.1 ± 0.5%
- 4-PCB 11 sulfate in kidneys ([2]; 1 hour, iv 575 μg/kg, rat): 1.6 ± 0.7 µg
- % of total dose in kidneys [2, 5]: 0%
- Fluid or Tissue (ml or g): liver, exposed animals ([2]; liver weight, exposed rats): 10.6 ± 0.94 ml or g
- % of total dose in liver [2, 4]: 47 ± 15%
- 4-PCB 11 sulfate in liver ([2]; 3min, iv 575 μg/kg, rat): 67 ± 21 µg
- % of total dose in liver [2, 6]: 2 ± 1%
- 4-PCB 11 sulfate in liver ([2]; 1 hour, iv 575 μg/kg, rat): 2.9 ± 1.4 µg
- % of total dose in liver [2, 5]: 0%
- 4-PCB 11 sulfate in liver ([2]; 24 hours, iv 575 μg/kg, rat): < LOD
- Fluid or Tissue (ml or g): lungs, exposed animals ([2]; lungs weight, exposed rats): 1.3 ± 0.18 ml or g
- % of total dose in lungs [2, 4]: 3.9 ± 1%
- 4-PCB 11 sulfate in lungs ([2]; 3min, iv 575 μg/kg, rat): 5.6 ± 1.4 µg
- % of total dose in lungs [2, 6]: 0.4 ± 0.4%
- 4-PCB 11 sulfate in lungs ([2]; 1 hour, iv 575 μg/kg, rat): 0.6 ± 0.6 µg
- % of total dose in lungs [2, 5]: 0%
- 4-PCB 11 sulfate in lungs ([2]; 24 hours, iv 575 μg/kg, rat): < LOD
- Blood brain barrier crossing (detection in brain tissue) ([2]; rat, iv): ability to cross the blood brain barrier
- Organ weights, exposed versus control animals ([2]; rat, iv 575 μg/kg): no significant differences
- % of total dose in serum ([2]; 3min, iv 575 μg/kg, assuming total dose 142 μg per animal): 35 ± 8.5%
- 4-PCB 11 sulfate in serum ([2]; 3min post-injection, iv 575 μg/kg, rat): 50 ± 12 µg
- % of total dose in serum [2, 6]: 2.1 ± 1.2%
- 4-PCB 11 sulfate in serum ([2]; 1 hour, iv 575 μg/kg, rat): 3.0 ± 1.6 µg
- % of total dose in serum [2, 5]: 0%
- 4-PCB 11 sulfate in serum ([2]; 24 hours, iv 575 μg/kg, rat): < LOD
- % of total dose in urine ([2]; urine, 24 hours collection, iv 575 μg/kg, assuming total dose 142 μg): 3.7 ± 1.8%
- 4-PCB 11 sulfate in urine ([2]; urine, 24 hours collection, iv 575 μg/kg, rat): 5.3 ± 2.5 µg

SMILES: Clc1cccc(-c2cccc(Cl)c2)c1 [PCB 11, 3,3′-dichlorobiphenyl]
- t1/2 clearance from liver ([3]; liver): 2.1 h
- t1/2 clearance from lungs ([3]; lungs): 1.9 h
- t1/2 clearance from serum ([3]; serum): 1.8 h

From publication PMC4496304 (Environmental science & technology, 2015)
